ChEMBL document CHEMBL1828617, “The activity of dispiro peroxides against Fasciola hepatica” (2011)
The source made the active and inactive calls. The calls are words filed in the database; no cut-off is given here.

What was measured:
Fasciola hepatica [1] = assay: Antiparasitic activity against Fasciola hepatica infected in rat assessed as cure rate at 100 mg/kg, po administered as single dose measured after 6 days post treatment; assay type: functional, organism-based; set-up: dose 100 mg/kg
Method in brief: (§1)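 Rats harbouring adult F. hepatica, treated at 8–13 weeks post-infection with a single oral dose given as a suspension in 7% (v/v) Tween 80 and 3% (v/v) EtOH. Killed at day 6 post-treatment. Adult flukes recovered from bile ducts and livers. Worm burden reduction taken from mean total worm burdens of treated versus untreated control rats. Cures = rats cured/rats treated. Significance by Kruskal-Wallis test.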

Fasciola hepatica [2] = assay: Antiparasitic activity against Fasciola hepatica infected in rat assessed as reduction in worm burden at 100 mg/kg, po administered as single dose measured after 6 days post treatment; assay type: functional; set-up: scale not given: the % may be the effect or the level left; method in brief: as §1
Fasciola hepatica [3] = assay: Antiparasitic activity against Fasciola hepatica infected in rat assessed as cure rate at 50 mg/kg, po administered as single dose measured after 6 days post treatment; assay type: functional, organism-based; set-up: dose 50 mg/kg; method in brief: as §1
Fasciola hepatica [4] = assay: Antiparasitic activity against Fasciola hepatica infected in rat assessed as reduction in worm burden at 50 mg/kg, po administered as single dose measured after 6 days post treatment; assay type: functional; set-up: scale not given: the % may be the effect or the level left; method in brief: as §1
Fasciola hepatica [5] = assay: Antiparasitic activity against Fasciola hepatica infected in rat assessed as reduction in worm burden at 25 mg/kg, po administered as single dose measured after 6 days post treatment; assay type: functional; set-up: scale not given: the % may be the effect or the level left; method in brief: as §1
Fasciola hepatica [6] = assay: Antiparasitic activity against Fasciola hepatica infected in rat assessed as cure rate at 25 mg/kg, po administered as single dose measured after 6 days post treatment; assay type: functional, organism-based; set-up: dose 25 mg/kg; method in brief: as §1

Compound	Activity (Fasciola hepatica [1])	Activity (Fasciola hepatica [2]) [%]	Activity (Fasciola hepatica [3])	Activity (Fasciola hepatica [4]) [%]	Activity (Fasciola hepatica [5]) [%]	Activity (Fasciola hepatica [6])
O=C(O)CC1CCC2(CC1)OOC1(CCCCC1)OO2	inactive	29				
O=C(O)c1ccc([C@H]2CC[C@]3(CC2)COC2(OO3)C3CC4CC(C3)CC2C4)cc1 (some centres undefined)	Active	100	Active	100	0	
O=C(O)C[C@H]1CC[C@]2(CC1)COC1(CCCCC1)OO2		95				
O=C(O)CC1CCC2(CC1)OCC1(OO2)C2CC3CC(C2)CC1C3 (centres undefined)	inactive	0				
O=C(O)c1ccc(C2CCC3(CC2)OOC2(OO3)C3CC4CC(C3)CC2C4)cc1 (centres undefined)		92				
O=C(O)[C@H]1CC[C@]2(CC1)OO[C@]1(O2)C2CC3CC(C2)CC1C3	inactive	52				
O=C(O)C1CCC2(CC1)OOC1(CCCCC1)OO2	Active	100		61		
O=C(O)[C@H]1CC[C@@]2(CC1)OOC1(CCCCC1)O2	inactive	26				
C[C@H]1[C@H](OC(=O)CCC(=O)O)O[C@@H]2O[C@@]3(C)CC[C@H]4[C@H](C)CC[C@@H]1[C@@]24OO3 [ARTESUNATE]		30				
O=C(O)c1ccc(C2CCC3(CC2)OOC2(O3)C3CC4CC(C3)CC2C4)cc1 (centres undefined)	Active	100	inactive	19		
O=C(O)[C@H]1CC[C@]2(CC1)COC1(CCCCC1)OO2	Active	100	inactive	71		
O=C(O)[C@H]1CC[C@]2(CC1)COC1(OO2)C2CC3CC(C2)CC1C3 (some centres undefined)		61				
O=C(O)C1CCC2(CC1)OOC1(OO2)C2CC3CC(C2)CC1C3 (centres undefined)	Active	100		48		
O=C(O)C[C@H]1CC[C@]2(CC1)OOC1(O2)C2CC3CC(C2)CC1C3 (some centres undefined)	Active	100				
O=C(O)C[C@H]1CC[C@]2(CC1)COC1(OO2)C2CC3CC(C2)CC1C3 (some centres undefined)	Active	100	Active	100	88	
O=C(O)CC1CCC2(CC1)OOC1(OO2)C2CC3CC(C2)CC1C3 (centres undefined)	Active	100	Active	100	71	inactive
